SIAE primary = inhibitors of human sialic acid acetylesterase SIAE. Q9HAT2. SIAE FP-Rh probe binding, fluorescence polarization. inhibition, % at 9.66 µM. actives 0.69% (n = 370,000). AID 1053197;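 active = inhibition above a cutoff: mean of compounds within the control limits plus 3 SD of those, cut at about 17% in these data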
Target sequence (Q9HAT2 whole entry, looked up): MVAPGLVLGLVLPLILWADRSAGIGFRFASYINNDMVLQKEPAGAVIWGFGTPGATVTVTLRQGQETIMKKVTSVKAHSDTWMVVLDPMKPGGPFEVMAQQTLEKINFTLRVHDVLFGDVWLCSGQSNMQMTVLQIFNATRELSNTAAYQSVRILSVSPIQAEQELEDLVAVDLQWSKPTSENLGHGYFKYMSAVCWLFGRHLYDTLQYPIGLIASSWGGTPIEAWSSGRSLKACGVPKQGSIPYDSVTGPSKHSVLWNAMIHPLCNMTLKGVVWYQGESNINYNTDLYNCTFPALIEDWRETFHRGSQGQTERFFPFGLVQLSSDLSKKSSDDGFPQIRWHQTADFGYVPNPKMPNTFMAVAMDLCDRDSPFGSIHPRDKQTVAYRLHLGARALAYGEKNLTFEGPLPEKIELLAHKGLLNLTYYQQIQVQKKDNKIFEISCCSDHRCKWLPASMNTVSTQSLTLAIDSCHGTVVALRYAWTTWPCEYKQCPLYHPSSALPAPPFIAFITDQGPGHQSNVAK
mABHD4 FP = ABHD4 (mouse) inhibition, primary FP screen. inhibition, % at 8.92 µM. Q8VD66. purified mABHD4, FP-Rh probe fluorescence polarization. actives 0.54% (n = 370,000);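 active = inhibition exceeding the mean over every tested compound plus 3 SD, cut at about 30% in these data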
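Test system: mABHD4 protein; Read-out basis: % inhibition; Incubation: 45 min + 60 min at 25 °C; Repeats: single replicate; Technique: fluorescence polarization with parallel and perpendicular emission, 525/598 nm; Compound: 8.92 µM, single dose; Benchmarks: full inhibition S159A mutant plus DMSO, zero as sample-well median.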
ATG4B inh = inhibitors of human ATG4B cysteine protease | inhibition, % at 8.33 µM | Q9Y4P1 | actives 0.51% (n = 340,000) | AID 504462 | ATG4B cleavage of LC3-PLA2, NBD-HPC fluorescence, 1 h; in the data active = inhibition above about 40%
PRMT1 FP inh = inhibitors of human PRMT1 | Q99873 | recombinant PRMT1, activity-based probe fluorescence polarization | inhibition, % at 2.79 µM | actives 1.3% (n = 370,000) | AID 652257;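 active = inhibition above about 21% made by adding two undisclosed values, limit read from the data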
HTRA1 inhibitor = blocks human HTRA1 serine peptidase | inhibition, % at 5.96 µM | actives 0.5% (n = 340,000) | recombinant HTRA1, FP-rhodamine activity-based probe, fluorescence polarization | AID 504803 | Q92743; in the data active = inhibition above about 36%
TCR CD3 inh = blocks the human TCR-CD3 interaction; TAMRA-labeled TCR probe fluorescence, biochemical; inhibition, % at 9.4 µM; actives 0.37% (n = 360,000); in the data active = inhibition above about 19%;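 also: recombinant mutant TCR 2C K166C tagged with TAMRA read by polarization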
PRMT1 inh conf = confirmation of human PRMT1 inhibitors; shares compounds with PRMT1 FP inh; recombinant His-PRMT1, activity-based probe fluorescence polarization; inhibition, % at 2.79 µM; actives 42% (n = 3,300); AID 687036;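 active = mean inhibition across replicates above the hit cutoff derived for the earlier primary screen, cut at about 22% in these data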
Each line names hits and unclear results; the compound was inactive in the other large screens (follow-up assays come after a bar, where shown). Most compounds without a hit are left out; they make up all but 2.9% or so of the library.

Cc1cc(NC(=O)CN2CCN(c3ccc(O)cc3)CC2)no1	PRMT1 FP inh 42 | PRMT1 inh conf inactive
C=CCN1[C@@H](CC(C)C)COc2cccc(N3CCSCC3)c2S1(=O)=O	none (no result: ATG4B inh, HTRA1 inhibitor, TCR CD3 inh)
COC(=O)[C@]12C[C@H](CC(=O)N3CCN(C(=O)c4ccco4)CC3)C(=O)N(Cc3cccc4ccccc34)C1=C[C@H](C(C)C)O[C@@H]2C1CC1	none (no result: ATG4B inh, HTRA1 inhibitor, TCR CD3 inh)
COc1cc(CNc2ccc3[nH]c(=O)[nH]c3c2)ccc1OCc1ccc(C)cc1	PRMT1 FP inh 35 | PRMT1 inh conf inactive
O=C(Nc1ccc(F)cc1)OCc1cn(Cc2c(F)cccc2F)nn1	none (no result: ATG4B inh, HTRA1 inhibitor, TCR CD3 inh)
C=CCNC(=O)c1onc(CSc2ccccc2)c1C(=O)O	none
O=C(CNS(=O)(=O)c1ccccc1)OCC(=O)c1ccc([N+](=O)[O-])cc1	PRMT1 FP inh 80 | PRMT1 inh conf 42
O=C(/C=C/c1ccccc1Cl)c1ccc(O)cc1	none
Nn1c(SCC(=O)NC2CCCCC2)nnc1-c1cc(-c2ccc(F)cc2)n[nH]1	none (no result: ATG4B inh, HTRA1 inhibitor, TCR CD3 inh)
O=C(O)C1C2C=CC(O2)C1C(=O)NCc1ccccc1Br (configuration not stated)	PRMT1 FP inh 30 | PRMT1 inh conf inactive
OCCN1CCN(CC(O)COc2ccc(C34CC5CC(CC(C5)C3)C4)cc2)CC1 (configuration not stated)	none
CC1(C)CC(=O)C2=C(C1)Nc1ccccc1NC2	PRMT1 FP inh 25 | PRMT1 inh conf inactive
CC(=O)Nc1ccc(S(=O)(=O)/N=C2/NC(=O)/C(=C\c3ccco3)S2)cc1	PRMT1 FP inh 35.2 | PRMT1 inh conf inactive
COc1ccc2c3c(cccc13)C(=O)N(O)C2=O	none
Nc1ccc(-c2cnc3ccccc3n2)cc1	none (no result: HTRA1 inhibitor)
O=C(NN=Cc1ccccc1C(=O)O)C(=O)NN=Cc1ccccc1C(=O)O	PRMT1 FP inh 104 | PRMT1 inh conf inactive
O=C(Nc1cccc(N2C(=O)C=CC2=O)c1)c1cccs1	PRMT1 FP inh 86 (no result: ATG4B inh) | PRMT1 inh conf 94
C/C=C(/C)C(=O)Nc1cccc(C2=NOC3(C2)C[C@H](C(N)=O)N(C(=O)Cc2ccc([N+](=O)[O-])cc2)C3)c1 (some centres not stated)	none
c1ccc(Cn2c(SCC3CCCCC3)nnc2-c2cccnc2)cc1	PRMT1 FP inh 46 (no result: ATG4B inh, HTRA1 inhibitor, TCR CD3 inh) | PRMT1 inh conf inactive
S=C(Nc1ccccc1Cl)NC1CCN(Cc2ccccc2)CC1	PRMT1 FP inh 25.4 | PRMT1 inh conf inactive
CC(=O)c1ccc(-n2c(-c3cc(-c4ccco4)[nH]n3)n[nH]c2=S)cc1	none
Cc1ccc(-c2ccc(CCC(=O)O)o2)cc1	PRMT1 FP inh 40 | PRMT1 inh conf 40
COC(=O)c1ccc(-c2ccco2)n1Cc1nc(-c2ccc(OC)c(OC)c2)oc1C	PRMT1 FP inh 29 | PRMT1 inh conf inactive
CCn1c(SCC(=O)c2ccc(-c3ccccc3)cc2)nnc1-c1ccccc1OC	none (no result: ATG4B inh, HTRA1 inhibitor, TCR CD3 inh)
CC(C)(C)c1cc(CSC(=S)NC2CCS(=O)(=O)C2)c(Br)c(C(C)(C)C)c1 (configuration not stated)	none
Cc1cc(C)cc(NC(=O)OC2CC3CC2[C@H]2CCCCN2[C@H]3C)c1 (some centres not stated)	none (no result: ATG4B inh, HTRA1 inhibitor, TCR CD3 inh)
CCCCCCCCN1C(=O)[C@@H](CC(=O)N2CCN(C(=O)OCC)CC2)C[C@@]2(C(=O)OC)C1=C[C@H](C(C)(C)C)O[C@@H]2C	none (no result: ATG4B inh, HTRA1 inhibitor)
COC(=O)[C@]12C[C@H](CC(=O)NCc3ccccc3)C(=O)N(Cc3ccc(Cl)cc3Cl)C1=C[C@H](C1CCCC1)O[C@@H]2C	none (no result: ATG4B inh, HTRA1 inhibitor, TCR CD3 inh)
Cc1ccc2occ(C3N[C@H](C(=O)O)CS3)c(=O)c2c1 (some centres not stated)	PRMT1 FP inh 50 | PRMT1 inh conf 45
Cc1ccc2nc(CN(C)C(=O)[C@H]3O[C@@H](n4cnc(C(N)=O)n4)[C@H](O)[C@@H]3O)[nH]c2c1	none (no result: ATG4B inh, HTRA1 inhibitor)
Cc1cccc2cc3c(N)c(C(=O)N4CCc5ccccc54)sc3nc12	PRMT1 FP inh 31 | PRMT1 inh conf inactive
COCc1[nH]c(=S)c(C#N)cc1C(=O)OC	PRMT1 FP inh 35 | PRMT1 inh conf inactive
Cc1nc(N)c(C#N)c(-c2ccc3c(c2)OCO3)c1C	none
CCC(/C=C1\Oc2ccc(OC)cc2N1C)=C\c1sc2ccccc2[n+]1CCCS(=O)(=O)[O-]	PRMT1 FP inh 49 | PRMT1 inh conf inactive
Cc1ccc(-n2ccnc(SCC(=O)NCCc3ccccc3)c2=O)cc1F	PRMT1 FP inh 59 | PRMT1 inh conf 42
O=C(Cn1sc2ccccc2c1=O)Nc1ccc(Br)cc1	PRMT1 FP inh 93 (no result: ATG4B inh) | PRMT1 inh conf 81
COc1cccc(/C=C2\SC(=S)N(CCCC(=O)N3CCCC3)C2=O)c1	none
O=C(C1CC(=O)N(C2CCCC2)C1)N1CCN(c2ccccc2F)CC1 (configuration not stated)	none
O=C(NCc1c(F)cccc1F)C1CCCN(c2ncccn2)C1 (configuration not stated)	none (no result: ATG4B inh, HTRA1 inhibitor, TCR CD3 inh)
CN(C(=O)c1sc2nc(N3CCOCC3)c3c(c2c1N)CCCC3)c1ccccc1	PRMT1 FP inh 26 | PRMT1 inh conf inactive
CCC(C(=O)NC1C(=O)N2C(C(=O)O)=C(CSc3nnc(C)s3)CSC12)c1ccccc1 (configuration not stated)	PRMT1 FP inh 28 | PRMT1 inh conf inactive
CS(=O)(=O)N1N=C(c2cccs2)CC1c1ccco1 (configuration not stated)	PRMT1 FP inh 41 | PRMT1 inh conf inactive
O=C(C1CCN(C2CC(=O)N(c3ccc(F)cc3)C2=O)CC1)N1CCOCC1 (configuration not stated)	PRMT1 FP inh 46 | PRMT1 inh conf inactive
COc1cccc(NC(=O)CSC(N)=O)c1	PRMT1 FP inh 63 | PRMT1 inh conf 87
C[C@H](O)[C@@H]1CN2CCc3c([nH]c4cccc(-c5ccc6c(c5)OCO6)c34)[C@@H]2C[C@@H]1N(C)C(=O)c1ccco1	none (no result: ATG4B inh, HTRA1 inhibitor, TCR CD3 inh)
O=C(CSc1ccc(-c2ccco2)nn1)c1ccccc1	PRMT1 FP inh 28 | PRMT1 inh conf inactive
O=C(OC12CCCN(C1)/C(=C/c1ccncc1)C2)c1ccc(F)cc1 (configuration not stated)	none (no result: ATG4B inh, HTRA1 inhibitor, TCR CD3 inh)
C[C@H]1CN([C@@H](C)CO)C(=O)c2cc(NC(=O)Cc3ccccc3)ccc2O[C@H]1CN(C)Cc1ccccc1	none
Cc1c(NC(=O)C2CCCN(S(=O)(=O)c3ccc(Br)s3)C2)c(=O)n(-c2ccccc2)n1C (configuration not stated)	none (no result: ATG4B inh, HTRA1 inhibitor, TCR CD3 inh)
O=C(c1cc(Cl)cc(Cl)c1)N1CCC(Oc2cccnc2)CC1	none (no result: ATG4B inh, HTRA1 inhibitor, TCR CD3 inh)
Cc1ccc(-c2cc(-c3ccc(F)cc3)c(C#N)c(N)n2)o1	PRMT1 FP inh 46 | PRMT1 inh conf inactive

Screens: PubChem BioAssay, several laboratories
